Laboratory results reported in ChEMBL document CHEMBL3856209, “Novel pyrazolopyridine derivatives as potential angiogenesis inhibitors: Synthesis, biological evaluation and transcriptome-based mechanistic analysis” (Eur J Med Chem, 2016).
The source made the active and inactive calls.

How the values were obtained:
HUVEC [1] = assay: Effect on ZWINT gene expression in serum-starved HUVEC after 24 hrs by microarray analysis relative to control; assay type: functional, Homo sapiens
Procedure, shortened: (§1)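 Confluent serum-starved HUVEC (primary, pooled from 3–5 donors, passage ≤4) treated with 2 μM compound or DMSO vehicle in 2.5% FBS for 6 h or 24 h. Total RNA hybridized to Illumina Human-HT12 arrays, background-corrected, vst-transformed and rsn-normalized. Differential expression versus DMSO by moderated paired t-test (p < 0.05, |log2 fold change| > 0.5).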

HUVEC [2] = assay: Effect on ASPM gene expression in serum-starved HUVEC after 6 hrs by microarray analysis relative to control; assay type: functional, Homo sapiens
Procedure, shortened: (§2)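 Serum-starved confluent HUVEC treated with 2 μM compound or DMSO in 2.5% FBS for 6 h or 24 h; RNA hybridized to Illumina Human-HT12 arrays. Data background-corrected, vst-transformed and rsn-normalized. Differential probes called by moderated paired t-test (limma) at p < 0.05 and log2 fold change >|0.5| vs DMSO.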

HUVEC [3] = assay: Effect on SLC30A7 gene expression in serum-starved HUVEC after 24 hrs by microarray analysis relative to control; assay type: functional, Homo sapiens
HUVEC [4] = assay: Effect on ELMOD1 gene expression in serum-starved HUVEC after 6 hrs by microarray analysis relative to control; assay type: functional, Homo sapiens
Procedure, shortened: (§3)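 Confluent, serum-starved HUVEC (pooled from 3–5 donors, passage ≤4) treated with 2 μM compound or vehicle with 2.5% FBS for 6 h or 24 h. Total RNA hybridized to Illumina Human-HT12 arrays. Data were background-corrected, vst-transformed and rsn-normalized. Hits called by moderated paired t-test versus DMSO-treated cells, p < 0.05 and log2 fold change >|0.5|.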

HUVEC [5] = assay: Effect on FILIP1L gene expression in serum-starved HUVEC after 6 hrs by microarray analysis relative to control; assay type: functional, Homo sapiens; procedure, shortened: as §3
HUVEC [6] = assay: Effect on SLC30A7 gene expression in serum-starved HUVEC after 6 hrs by microarray analysis relative to control; assay type: functional, Homo sapiens
HUVEC [7] = assay: Effect on FAM212A gene expression in serum-starved HUVEC after 24 hrs by microarray analysis relative to control; assay type: functional, Homo sapiens
Procedure, shortened: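 Serum-starved confluent HUVEC (primary, pooled from 3–5 donors, passage ≤4) treated with 2 μM test compound or DMSO vehicle (working dilutions ≤0.1% v/v) in presence of 2.5% FBS for 6 h or 24 h; total RNA hybridized to Illumina Human-HT12 arrays; background correction, vst, rsn normalization; moderated paired t-test versus DMSO, thresholds p < 0.05 and log2 fold change >|0.5|.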

HUVEC [8] = assay: Effect on CXCL16 gene expression in serum-starved HUVEC after 6 hrs by microarray analysis relative to control; assay type: functional, Homo sapiens; procedure, shortened: as §1
HUVEC [9] = assay: Effect on TK1 gene expression in serum-starved HUVEC after 6 hrs by microarray analysis relative to control; assay type: functional, Homo sapiens
HUVEC [10] = assay: Effect on EMCN gene expression in serum-starved HUVEC after 24 hrs by microarray analysis relative to control; assay type: functional, Homo sapiens; procedure, shortened: as §1
HUVEC [11] = assay: Effect on F2RL1 gene expression in serum-starved HUVEC after 6 hrs by microarray analysis relative to control; assay type: functional, Homo sapiens; procedure, shortened: as §1
HUVEC [12] = assay: Effect on EMCN gene expression in serum-starved HUVEC after 6 hrs by microarray analysis relative to control; assay type: functional, Homo sapiens; procedure, shortened: as §1
HUVEC [13] = assay: Effect on SULT1C4 gene expression in serum-starved HUVEC after 6 hrs by microarray analysis relative to control; assay type: functional, Homo sapiens
HUVEC [14] = assay: Effect on HJURP gene expression in serum-starved HUVEC after 24 hrs by microarray analysis relative to control; assay type: functional, Homo sapiens; procedure, shortened: as §3
HUVEC [15] = assay: Effect on HMGB2 gene expression in serum-starved HUVEC after 6 hrs by microarray analysis relative to control; assay type: functional, Homo sapiens
HUVEC [16] = assay: Effect on HLA-B gene expression in serum-starved HUVEC after 24 hrs by microarray analysis relative to control; assay type: functional, Homo sapiens; procedure, shortened: as §3
HUVEC [17] = assay: Effect on FAM213A gene expression in serum-starved HUVEC after 6 hrs by microarray analysis relative to control; assay type: functional, Homo sapiens; procedure, shortened: as §1
HUVEC [18] = assay: Effect on CCL5 gene expression in serum-starved HUVEC after 6 hrs by microarray analysis relative to control; assay type: functional, Homo sapiens; procedure, shortened: as §2
HUVEC [19] = assay: Effect on CDKN3 gene expression in serum-starved HUVEC after 6 hrs by microarray analysis relative to control; assay type: functional, Homo sapiens; procedure, shortened: as §2
HUVEC [20] = assay: Effect on ITGA10 gene expression in serum-starved HUVEC after 24 hrs by microarray analysis relative to control; assay type: functional, Homo sapiens; procedure, shortened: as §3
[21] = Upregulation of SQLE gene expression in serum-starved HUVEC at 2 uM after 24 hrs by qRT-PCR analysis; assay type: functional, cell-based; conditions: Homo sapiens
HUVEC [22] = assay: Effect on VCAM1 gene expression in serum-starved HUVEC after 24 hrs by microarray analysis relative to control; assay type: functional, Homo sapiens
HUVEC [23] = assay: Effect on TMEM154 gene expression in serum-starved HUVEC after 24 hrs by microarray analysis relative to control; assay type: functional, Homo sapiens
HUVEC [24] = assay: Effect on ABCA1 gene expression in serum-starved HUVEC after 6 hrs by microarray analysis relative to control; assay type: functional, Homo sapiens; procedure, shortened: as §1
HUVEC [25] = assay: Effect on IL1RL1 gene expression in serum-starved HUVEC after 24 hrs by microarray analysis relative to control; assay type: functional, Homo sapiens
HUVEC [26] = assay: Effect on LIPG gene expression in serum-starved HUVEC after 24 hrs by microarray analysis relative to control; assay type: functional, Homo sapiens
HUVEC [27] = assay: Effect on MSMO1 gene expression in serum-starved HUVEC after 6 hrs by microarray analysis relative to control; assay type: functional, Homo sapiens
Procedure, shortened: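 Serum-starved confluent HUVEC (pooled from 3–5 donors, passage ≤4) were treated with 2 μM compound or vehicle in 2.5% FBS for 6 h or 24 h, and total RNA was isolated. Hybridization was on Illumina Human-HT12. Data were processed with bgAdjust, vst and rsn normalization. Changes versus DMSO were called by moderated paired t-test at p < 0.05 and |log2 fold change| > 0.5.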

HUVEC [28] = assay: Effect on FEN1 gene expression in serum-starved HUVEC after 24 hrs by microarray analysis relative to control; assay type: functional, Homo sapiens; procedure, shortened: as §1
HUVEC [29] = assay: Effect on FTH1P8 gene expression in serum-starved HUVEC after 6 hrs by microarray analysis relative to control; assay type: functional, Homo sapiens; procedure, shortened: as §3
HUVEC [30] = assay: Effect on BHLHE40 gene expression in serum-starved HUVEC after 24 hrs by microarray analysis relative to control; assay type: functional, Homo sapiens; procedure, shortened: as §2
HUVEC [31] = assay: Effect on RNU4ATAC gene expression in serum-starved HUVEC after 24 hrs by microarray analysis relative to control; assay type: functional, Homo sapiens
HUVEC [32] = assay: Effect on CENPW gene expression in serum-starved HUVEC after 6 hrs by microarray analysis relative to control; assay type: functional, Homo sapiens; procedure, shortened: as §2
HUVEC [33] = assay: Effect on RNA18S5 gene expression in serum-starved HUVEC after 24 hrs by microarray analysis relative to control; assay type: functional, Homo sapiens
[34] = target: Vascular endothelial growth factor receptor 2 (Homo sapiens) (UniProt P35968); assay: Inhibition of VEGF-165-induced VEGFR2 autophosphorylation at Tyr996 in serum-starved HUVEC at 2 uM preincubated for 2 hrs followed by VEGF-165 induction measured after 5 mins by Western blot analysis; assay type: cell-based
HUVEC [35] = assay: Effect on IL10 gene expression in serum-starved HUVEC after 6 hrs by microarray analysis relative to control; assay type: functional, Homo sapiens; procedure, shortened: as §3
HUVEC [36] = assay: Effect on TAOK1 gene expression in serum-starved HUVEC after 6 hrs by microarray analysis relative to control; assay type: functional, Homo sapiens

Vascular endothelial growth factor receptor 2 (Homo sapiens), sequence (P35968 whole entry): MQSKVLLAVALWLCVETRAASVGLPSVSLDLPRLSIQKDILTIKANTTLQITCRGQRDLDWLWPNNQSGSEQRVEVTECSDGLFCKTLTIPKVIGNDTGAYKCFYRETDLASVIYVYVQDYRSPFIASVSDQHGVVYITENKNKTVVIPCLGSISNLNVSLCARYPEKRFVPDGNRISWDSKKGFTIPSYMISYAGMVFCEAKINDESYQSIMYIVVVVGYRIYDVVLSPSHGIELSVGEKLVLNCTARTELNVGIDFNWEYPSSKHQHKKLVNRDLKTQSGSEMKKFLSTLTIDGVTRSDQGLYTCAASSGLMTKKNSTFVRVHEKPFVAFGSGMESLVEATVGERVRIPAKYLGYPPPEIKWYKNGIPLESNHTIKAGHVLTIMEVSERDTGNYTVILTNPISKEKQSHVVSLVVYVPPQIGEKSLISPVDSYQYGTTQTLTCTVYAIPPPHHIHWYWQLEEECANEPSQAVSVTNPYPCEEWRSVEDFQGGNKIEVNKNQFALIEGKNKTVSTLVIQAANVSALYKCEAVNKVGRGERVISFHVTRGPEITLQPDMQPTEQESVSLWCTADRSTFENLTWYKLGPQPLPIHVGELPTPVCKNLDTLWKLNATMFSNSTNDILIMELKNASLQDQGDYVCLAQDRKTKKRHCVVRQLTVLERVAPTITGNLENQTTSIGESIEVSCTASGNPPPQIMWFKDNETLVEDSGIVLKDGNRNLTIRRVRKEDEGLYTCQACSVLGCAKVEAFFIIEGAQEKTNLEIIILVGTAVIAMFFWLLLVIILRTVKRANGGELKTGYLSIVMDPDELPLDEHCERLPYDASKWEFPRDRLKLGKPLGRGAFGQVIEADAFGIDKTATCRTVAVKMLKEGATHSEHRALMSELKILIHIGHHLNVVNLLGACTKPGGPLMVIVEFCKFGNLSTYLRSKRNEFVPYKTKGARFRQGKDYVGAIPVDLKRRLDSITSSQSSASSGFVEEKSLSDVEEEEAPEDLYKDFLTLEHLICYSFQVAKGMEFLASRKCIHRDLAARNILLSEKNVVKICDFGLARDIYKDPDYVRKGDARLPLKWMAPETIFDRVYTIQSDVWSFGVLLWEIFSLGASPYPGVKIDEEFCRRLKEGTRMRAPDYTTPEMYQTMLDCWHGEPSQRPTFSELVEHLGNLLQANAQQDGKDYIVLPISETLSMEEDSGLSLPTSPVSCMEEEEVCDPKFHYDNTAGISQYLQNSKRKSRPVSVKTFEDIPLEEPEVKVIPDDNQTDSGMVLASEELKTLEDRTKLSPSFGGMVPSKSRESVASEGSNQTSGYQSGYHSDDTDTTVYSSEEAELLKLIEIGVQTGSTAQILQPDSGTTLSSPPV

With `COc1ccc(Cn2nc(-c3ccccc3)c3cc(Cl)nc(N4CCNCC4)c32)cc1` the log2FC (HUVEC [1]) was -0.5572, the “fold change (FC)” value (HUVEC [2]) was 0.1684 and the log2FC (HUVEC [3]) was 0.0778. For the same compound, the log2FC (HUVEC [4]) was -0.1337, the log2FC (HUVEC [5]) was 0.5185 and the log2FC (HUVEC [6]) was 0.512.

With `COc1ccc(Cn2nc(-c3ccccc3)c3cc(Nc4ccc(N5CCN(C)CC5)cc4)nc(N4CCN(C)CC4)c32)cc1` the “fold change (FC)” value (HUVEC [7]) was 0.5468, the “fold change (FC)” value (HUVEC [8]) was 0.5236 and the log2FC (HUVEC [9]) was -0.2736. The “fold change (FC)” value (HUVEC [10]) was 0.5299, the “fold change (FC)” value (HUVEC [11]) was 0.5398 and the “fold change (FC)” value (HUVEC [12]) was 0.2035. The “fold change (FC)” value (HUVEC [13]) was 0.1329, the log2FC (HUVEC [14]) was -0.6338 and the “fold change (FC)” value (HUVEC [15]) was -0.0362. For the same compound, the log2FC (HUVEC [16]) was -0.5811, the “fold change (FC)” value (HUVEC [17]) was -0.0934 and the “fold change (FC)” value (HUVEC [18]) was 0.2358. The log2FC (HUVEC [19]) was -0.0153, the log2FC (HUVEC [20]) was 0.5991 and the Activity [21] was “Active”. For the same compound, the log2FC (HUVEC [22]) was -0.7052, the log2FC (HUVEC [23]) was 0.8028 and the “fold change (FC)” value (HUVEC [24]) was 0.0783. The “fold change (FC)” value (HUVEC [25]) was -0.5903, the log2FC (HUVEC [26]) was 1.1948 and the “fold change (FC)” value (HUVEC [27]) was 0.7741. The “fold change (FC)” value (HUVEC [28]) was -0.6, the “fold change (FC)” value (HUVEC [29]) was 0.2063 and the log2FC (HUVEC [30]) was 0.6018. It also gave a log2FC (HUVEC [31]) of -0.0618 and a log2FC (HUVEC [32]) of -0.2667.

With `COc1ccc(Cn2nc(-c3ccccc3)c3cc(Nc4ccc(N5CCN(C)CC5)cc4)nc(N4CCNCC4)c32)cc1` the log2FC (HUVEC [33]) was 0.5309, the inhibition [34] was “Active” and the log2FC (HUVEC [35]) was 0.4049. The log2FC (HUVEC [36]) was -0.1058.
